# Reference: ChEMBL document CHEMBL1287747, “Highly active antimycobacterial derivatives of benzoxazine” (2010)
# Tested on: Mycobacterium tuberculosis
# Assay: Antimycobacterial activity against Mycobacterium tuberculosis CNCTC My 331/88 after 21 days by microdilution method
# Format: functional
# Details: CNCTC My 331/88, 504 h
# Summary of the method: (§1)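 Strains from the Czech National Collection of Type Cultures, tested by dilution micromethod in Šula semisynthetic medium. Incubated at 37 °C and read at 14 and 21 days. MIC is the lowest concentration inhibiting growth.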
row,Compound,MIC
1,CCC(C)c1ccc(-n2c(=O)oc3cc(Cl)ccc3c2=O)cc1 (configuration not stated),4 µM
2,CC(C)(C)c1ccc(-n2c(=O)oc3cc(Cl)ccc3c2=O)cc1,4 µM
3,CC(C)c1ccc(-n2c(=O)oc3cc(Cl)ccc3c2=S)cc1,1 µM
4,CCC(C)c1ccc(-n2c(=O)oc3ccc(Cl)cc3c2=S)cc1 (configuration not stated),1 µM
5,CCC(C)c1ccc(-n2c(=O)oc3cc(Cl)ccc3c2=S)cc1 (configuration not stated),2 µM
6,CCCCc1ccc(-n2c(=O)oc3ccc(Cl)cc3c2=S)cc1,2 µM
7,CC(C)(C)c1ccc(-n2c(=O)oc3cc(Cl)ccc3c2=S)cc1,2 µM
8,CCc1ccc(-n2c(=S)oc3ccc(Br)cc3c2=S)cc1,2 µM
9,CCc1ccc(-n2c(=S)oc3ccc(Cl)cc3c2=S)cc1,0.5 µM
10,CCc1ccc(-n2c(=S)oc3cc(Cl)ccc3c2=S)cc1,0.5 µM
11,CC(C)c1ccc(-n2c(=S)oc3ccc(Br)cc3c2=S)cc1,1 µM
12,CC(C)c1ccc(-n2c(=S)oc3ccc(Cl)cc3c2=S)cc1,1 µM
13,CC(C)c1ccc(-n2c(=S)oc3cc(Cl)ccc3c2=S)cc1,1 µM
14,NNC(=O)c1ccncc1 [ISONIAZID],0.5 µM

# Tested on: Mycobacterium avium
# Assay: Antimycobacterial activity against Mycobacterium avium CNCTC My 330/88 after 14 days by microdilution method
# Format: functional
# Details: CNCTC My 330/88, 336 h
# Summary of the method: as §1
row,Compound,MIC
1,CCC(C)c1ccc(-n2c(=O)oc3cc(Cl)ccc3c2=O)cc1 (configuration not stated),8 µM
2,CC(C)(C)c1ccc(-n2c(=O)oc3cc(Cl)ccc3c2=O)cc1,4 µM
3,CC(C)c1ccc(-n2c(=O)oc3cc(Cl)ccc3c2=S)cc1,8 µM
4,CCC(C)c1ccc(-n2c(=O)oc3ccc(Cl)cc3c2=S)cc1 (configuration not stated),32 µM
5,CCC(C)c1ccc(-n2c(=O)oc3cc(Cl)ccc3c2=S)cc1 (configuration not stated),8 µM
6,CCCCc1ccc(-n2c(=O)oc3ccc(Cl)cc3c2=S)cc1,8 µM
7,CC(C)(C)c1ccc(-n2c(=O)oc3cc(Cl)ccc3c2=S)cc1,4 µM
8,CCc1ccc(-n2c(=S)oc3ccc(Br)cc3c2=S)cc1,62.5 µM
9,CCc1ccc(-n2c(=S)oc3ccc(Cl)cc3c2=S)cc1,8 µM
10,CCc1ccc(-n2c(=S)oc3cc(Cl)ccc3c2=S)cc1,4 µM
11,CC(C)c1ccc(-n2c(=S)oc3ccc(Br)cc3c2=S)cc1,8 µM
12,CC(C)c1ccc(-n2c(=S)oc3ccc(Cl)cc3c2=S)cc1,32 µM
13,CC(C)c1ccc(-n2c(=S)oc3cc(Cl)ccc3c2=S)cc1,8 µM
14,NNC(=O)c1ccncc1 [ISONIAZID],> 250 µM

# Tested on: Mycobacterium kansasii
# Assay: Antimycobacterial activity against Mycobacterium kansasii CNCTC My 235/80 after 14 days by microdilution method
# Format: functional
# Details: CNCTC My 235/80, 336 h
# Summary of the method: as §1
row,Compound,MIC
1,CCC(C)c1ccc(-n2c(=O)oc3cc(Cl)ccc3c2=O)cc1 (configuration not stated),8 µM
2,CC(C)(C)c1ccc(-n2c(=O)oc3cc(Cl)ccc3c2=O)cc1,8 µM
3,CC(C)c1ccc(-n2c(=O)oc3cc(Cl)ccc3c2=S)cc1,8 µM
4,CCC(C)c1ccc(-n2c(=O)oc3ccc(Cl)cc3c2=S)cc1 (configuration not stated),8 µM
5,CCC(C)c1ccc(-n2c(=O)oc3cc(Cl)ccc3c2=S)cc1 (configuration not stated),4 µM
6,CCCCc1ccc(-n2c(=O)oc3ccc(Cl)cc3c2=S)cc1,8 µM
7,CC(C)(C)c1ccc(-n2c(=O)oc3cc(Cl)ccc3c2=S)cc1,4 µM
8,CCc1ccc(-n2c(=S)oc3ccc(Br)cc3c2=S)cc1,8 µM
9,CCc1ccc(-n2c(=S)oc3ccc(Cl)cc3c2=S)cc1,8 µM
10,CCc1ccc(-n2c(=S)oc3cc(Cl)ccc3c2=S)cc1,8 µM
11,CC(C)c1ccc(-n2c(=S)oc3ccc(Br)cc3c2=S)cc1,32 µM
12,CC(C)c1ccc(-n2c(=S)oc3ccc(Cl)cc3c2=S)cc1,8 µM
13,CC(C)c1ccc(-n2c(=S)oc3cc(Cl)ccc3c2=S)cc1,4 µM
14,NNC(=O)c1ccncc1 [ISONIAZID],> 250 µM

# Tested on: Mycobacterium kansasii
# Assay: Antimycobacterial activity against Mycobacterium kansasii CNCTC My 235/80 after 21 days by microdilution method
# Format: functional
# Details: CNCTC My 235/80, 504 h
# Summary of the method: as §1
row,Compound,MIC
1,CCC(C)c1ccc(-n2c(=O)oc3cc(Cl)ccc3c2=O)cc1 (configuration not stated),8 µM
2,CC(C)(C)c1ccc(-n2c(=O)oc3cc(Cl)ccc3c2=O)cc1,16 µM
3,CC(C)c1ccc(-n2c(=O)oc3cc(Cl)ccc3c2=S)cc1,8 µM
4,CCC(C)c1ccc(-n2c(=O)oc3ccc(Cl)cc3c2=S)cc1 (configuration not stated),8 µM
5,CCC(C)c1ccc(-n2c(=O)oc3cc(Cl)ccc3c2=S)cc1 (configuration not stated),8 µM
6,CCCCc1ccc(-n2c(=O)oc3ccc(Cl)cc3c2=S)cc1,16 µM
7,CC(C)(C)c1ccc(-n2c(=O)oc3cc(Cl)ccc3c2=S)cc1,8 µM
8,CCc1ccc(-n2c(=S)oc3ccc(Br)cc3c2=S)cc1,16 µM
9,CCc1ccc(-n2c(=S)oc3ccc(Cl)cc3c2=S)cc1,8 µM
10,CCc1ccc(-n2c(=S)oc3cc(Cl)ccc3c2=S)cc1,16 µM
11,CC(C)c1ccc(-n2c(=S)oc3ccc(Br)cc3c2=S)cc1,62.5 µM
12,CC(C)c1ccc(-n2c(=S)oc3ccc(Cl)cc3c2=S)cc1,16 µM
13,CC(C)c1ccc(-n2c(=S)oc3cc(Cl)ccc3c2=S)cc1,8 µM
14,NNC(=O)c1ccncc1 [ISONIAZID],> 250 µM

# Tested on: Mycobacterium avium
# Assay: Antimycobacterial activity against Mycobacterium avium CNCTC My 330/88 after 21 days by microdilution method
# Format: functional
# Details: CNCTC My 330/88, 504 h
# Summary of the method: as §1
row,Compound,MIC
1,CCC(C)c1ccc(-n2c(=O)oc3cc(Cl)ccc3c2=O)cc1 (configuration not stated),8 µM
2,CC(C)(C)c1ccc(-n2c(=O)oc3cc(Cl)ccc3c2=O)cc1,8 µM
3,CC(C)c1ccc(-n2c(=O)oc3cc(Cl)ccc3c2=S)cc1,8 µM
4,CCC(C)c1ccc(-n2c(=O)oc3ccc(Cl)cc3c2=S)cc1 (configuration not stated),32 µM
5,CCC(C)c1ccc(-n2c(=O)oc3cc(Cl)ccc3c2=S)cc1 (configuration not stated),8 µM
6,CCCCc1ccc(-n2c(=O)oc3ccc(Cl)cc3c2=S)cc1,16 µM
7,CC(C)(C)c1ccc(-n2c(=O)oc3cc(Cl)ccc3c2=S)cc1,8 µM
8,CCc1ccc(-n2c(=S)oc3ccc(Br)cc3c2=S)cc1,62.5 µM
9,CCc1ccc(-n2c(=S)oc3ccc(Cl)cc3c2=S)cc1,16 µM
10,CCc1ccc(-n2c(=S)oc3cc(Cl)ccc3c2=S)cc1,8 µM
11,CC(C)c1ccc(-n2c(=S)oc3ccc(Br)cc3c2=S)cc1,16 µM
12,CC(C)c1ccc(-n2c(=S)oc3ccc(Cl)cc3c2=S)cc1,125 µM
13,CC(C)c1ccc(-n2c(=S)oc3cc(Cl)ccc3c2=S)cc1,8 µM
14,NNC(=O)c1ccncc1 [ISONIAZID],> 250 µM

# Tested on: Mycobacterium tuberculosis
# Assay: Antimycobacterial activity against Mycobacterium tuberculosis CNCTC My 331/88 after 14 days by microdilution method
# Format: functional
# Details: CNCTC My 331/88, 336 h
# Summary of the method: as §1
row,Compound,MIC
1,CCC(C)c1ccc(-n2c(=O)oc3cc(Cl)ccc3c2=O)cc1 (configuration not stated),4 µM
2,CC(C)(C)c1ccc(-n2c(=O)oc3cc(Cl)ccc3c2=O)cc1,4 µM
3,CC(C)c1ccc(-n2c(=O)oc3cc(Cl)ccc3c2=S)cc1,0.5 µM
4,CCC(C)c1ccc(-n2c(=O)oc3ccc(Cl)cc3c2=S)cc1 (configuration not stated),0.5 µM
5,CCC(C)c1ccc(-n2c(=O)oc3cc(Cl)ccc3c2=S)cc1 (configuration not stated),1 µM
6,CCCCc1ccc(-n2c(=O)oc3ccc(Cl)cc3c2=S)cc1,1 µM
7,CC(C)(C)c1ccc(-n2c(=O)oc3cc(Cl)ccc3c2=S)cc1,2 µM
8,CCc1ccc(-n2c(=S)oc3ccc(Br)cc3c2=S)cc1,1 µM
9,CCc1ccc(-n2c(=S)oc3ccc(Cl)cc3c2=S)cc1,0.5 µM
10,CCc1ccc(-n2c(=S)oc3cc(Cl)ccc3c2=S)cc1,0.5 µM
11,CC(C)c1ccc(-n2c(=S)oc3ccc(Br)cc3c2=S)cc1,0.5 µM
12,CC(C)c1ccc(-n2c(=S)oc3ccc(Cl)cc3c2=S)cc1,0.5 µM
13,CC(C)c1ccc(-n2c(=S)oc3cc(Cl)ccc3c2=S)cc1,0.5 µM
14,NNC(=O)c1ccncc1 [ISONIAZID],0.5 µM

# Tested on: Mycobacterium kansasii
# Assay: Antimycobacterial activity against Mycobacterium kansasii 6509/96 after 21 days by microdilution method
# Format: functional
# Details: 6509/96, 504 h
# Summary of the method: (§2)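 Clinical isolate that, unlike the standard strain, is not isoniazid-resistant. Tested by dilution micromethod in Šula semisynthetic medium, with compounds added in DMSO at final 1000 down to 0.25 µmol/L in twofold steps. Löwenstein-Jensen plate used as inoculum sterility and growth control. Incubated at 37 °C and read at 14 and 21 days. MIC is the lowest concentration inhibiting growth.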
row,Compound,MIC
1,CCC(C)c1ccc(-n2c(=O)oc3cc(Cl)ccc3c2=O)cc1 (configuration not stated),8 µM
2,CC(C)(C)c1ccc(-n2c(=O)oc3cc(Cl)ccc3c2=O)cc1,8 µM
3,CC(C)c1ccc(-n2c(=O)oc3cc(Cl)ccc3c2=S)cc1,8 µM
4,CCC(C)c1ccc(-n2c(=O)oc3ccc(Cl)cc3c2=S)cc1 (configuration not stated),8 µM
5,CCC(C)c1ccc(-n2c(=O)oc3cc(Cl)ccc3c2=S)cc1 (configuration not stated),2 µM
6,CCCCc1ccc(-n2c(=O)oc3ccc(Cl)cc3c2=S)cc1,4 µM
7,CC(C)(C)c1ccc(-n2c(=O)oc3cc(Cl)ccc3c2=S)cc1,4 µM
8,CCc1ccc(-n2c(=S)oc3ccc(Br)cc3c2=S)cc1,8 µM
9,CCc1ccc(-n2c(=S)oc3ccc(Cl)cc3c2=S)cc1,6 µM
10,CCc1ccc(-n2c(=S)oc3cc(Cl)ccc3c2=S)cc1,16 µM
11,CC(C)c1ccc(-n2c(=S)oc3ccc(Br)cc3c2=S)cc1,8 µM
12,CC(C)c1ccc(-n2c(=S)oc3ccc(Cl)cc3c2=S)cc1,2 µM
13,CC(C)c1ccc(-n2c(=S)oc3cc(Cl)ccc3c2=S)cc1,4 µM
14,NNC(=O)c1ccncc1 [ISONIAZID],8 µM

# Tested on: Mycobacterium kansasii
# Assay: Antimycobacterial activity against Mycobacterium kansasii 6509/96 after 14 days by microdilution method
# Format: functional
# Details: 6509/96, 336 h
# Summary of the method: as §2
row,Compound,MIC
1,CCC(C)c1ccc(-n2c(=O)oc3cc(Cl)ccc3c2=O)cc1 (configuration not stated),8 µM
2,CC(C)(C)c1ccc(-n2c(=O)oc3cc(Cl)ccc3c2=O)cc1,8 µM
3,CC(C)c1ccc(-n2c(=O)oc3cc(Cl)ccc3c2=S)cc1,4 µM
4,CCC(C)c1ccc(-n2c(=O)oc3ccc(Cl)cc3c2=S)cc1 (configuration not stated),4 µM
5,CCC(C)c1ccc(-n2c(=O)oc3cc(Cl)ccc3c2=S)cc1 (configuration not stated),1 µM
6,CCCCc1ccc(-n2c(=O)oc3ccc(Cl)cc3c2=S)cc1,4 µM
7,CC(C)(C)c1ccc(-n2c(=O)oc3cc(Cl)ccc3c2=S)cc1,2 µM
8,CCc1ccc(-n2c(=S)oc3ccc(Br)cc3c2=S)cc1,4 µM
9,CCc1ccc(-n2c(=S)oc3ccc(Cl)cc3c2=S)cc1,4 µM
10,CCc1ccc(-n2c(=S)oc3cc(Cl)ccc3c2=S)cc1,8 µM
11,CC(C)c1ccc(-n2c(=S)oc3ccc(Br)cc3c2=S)cc1,4 µM
12,CC(C)c1ccc(-n2c(=S)oc3ccc(Cl)cc3c2=S)cc1,1 µM
13,CC(C)c1ccc(-n2c(=S)oc3cc(Cl)ccc3c2=S)cc1,4 µM
14,NNC(=O)c1ccncc1 [ISONIAZID],8 µM
